≈ marks a conversion by molar mass, not a printed value. Calls of active or inactive are those of the source.

What is called MIC is the smallest concentration in the dilution series that meets the test's criterion for growth inhibition.

Assay [1] concerns Acinetobacter baumannii. Kind of assay: Potentiation of moxifloxacin-induced antibiotic activity against Acinetobacter baumannii ATCC 17978 assessed as MIC fold reduction at 8 ug/ml after 18 hrs by microbroth dilution method. It counts as functional. The following applies: dose 8 µg/ml. The gist of the method: (§1)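 Adjuvant held at a fixed 8 μg/mL while the antibiotic was 2-fold serially diluted in Mueller-Hinton broth (MHB), per CLSI microbroth dilution. Overnight cultures were adjusted in saline to 0.5 McFarland, then diluted 1:50 in MHB to about 5 × 10^5 CFU/mL final, and incubated 18 h at 37 °C. MIC was the lowest concentration with no visible turbidity, confirmed at 590 nm. Fold potentiation = MIC alone / MIC with adjuvant.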
(In broth dilution the organism is exposed to a series of concentrations in liquid medium.)

Assay [2] concerns Pseudomonas aeruginosa. Kind of assay: Potentiation of vancomycin-induced antibiotic activity against Pseudomonas aeruginosa PAO1 assessed as MIC fold reduction at 8 ug/ml after 18 hrs by microbroth dilution method. Conditions: dose 8 µg/ml. It counts as functional.
Assay [3] relates to Escherichia coli. Kind of assay: Potentiation of vancomycin-induced antibiotic activity against Escherichia coli ATCC 25922 assessed as MIC fold reduction at 8 ug/ml after 18 hrs by microbroth dilution method. Type of assay: functional. The following applies: dose 8 µg/ml.
Assay [4] relates to Pseudomonas aeruginosa. Kind of assay: Potentiation of niclosamide-induced antibiotic activity against Pseudomonas aeruginosa PAO1 assessed as MIC fold reduction at 8 ug/ml after 18 hrs by microbroth dilution method. Type of assay: functional. Conditions: dose 8 µg/ml.
The test system of assay [5] is Escherichia coli. Kind of assay: Potentiation of niclosamide-induced antibiotic activity against Escherichia coli ATCC 25922 assessed as MIC fold reduction at 8 ug/ml after 18 hrs by microbroth dilution method. Type of assay: functional. Conditions: dose 8 µg/ml.
For assay [6], the system named is Pseudomonas aeruginosa. Kind of assay: Potentiation of piperacilin-induced antibiotic activity against Pseudomonas aeruginosa PAO1 assessed as MIC fold reduction at 8 ug/ml after 18 hrs by microbroth dilution method. It counts as functional. The following applies: dose 8 µg/ml.
For assay [7], the system named is Acinetobacter baumannii. Kind of assay: Potentiation of ceftazidime-induced antibiotic activity against Acinetobacter baumannii ATCC 17978 assessed as MIC fold reduction at 8 ug/ml after 18 hrs by microbroth dilution method. It counts as functional. The following applies: dose 8 µg/ml. The gist of the method: as §1
For assay [8], the system named is Escherichia coli. Kind of assay: Potentiation of cefiderocol-induced antibiotic activity against Escherichia coli ATCC 25922 assessed as MIC fold reduction at 8 ug/ml after 18 hrs by microbroth dilution method. The following applies: dose 8 µg/ml. Type of assay: functional. The essentials: (§2)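 Initial screen in MHB using a fixed 8 μg mL−1 of adjuvant combined with each antibiotic under 2-fold dilution. Broth microdilution used about 5 × 10^5 CFU/mL at 37 °C for 18 h, with visible turbidity read and confirmed at 590 nm. Fold-potentiation = antibiotic MIC alone ÷ antibiotic MIC with adjuvant.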

Assay [9] concerns Acinetobacter baumannii. Kind of assay: Potentiation of doxycycline-induced antibiotic activity against Acinetobacter baumannii ATCC 17978 assessed as MIC fold reduction at 8 ug/ml after 18 hrs by microbroth dilution method. It counts as functional. Conditions: dose 8 µg/ml. The essentials: as §1
The test system of assay [10] is Escherichia coli. Kind of assay: Antibacterial activity against Escherichia coli ATCC 25922 assessed as reduction in bacterial growth after 18 hrs by microbroth dilution method. Type of assay: functional. The gist of the method:
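CLSI microbroth dilution in MHB. Overnight cultures were adjusted to 0.5 McFarland in saline, diluted 1:50, and inoculated at about 5 × 10^5 CFU/mL. Agents were 2-fold serially diluted and incubated 18 h at 37 °C. MIC is the lowest concentration without visible turbidity, confirmed by absorbance at 590 nm. Medium with and without cells served as controls.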

The subject of assay [11] is Pseudomonas aeruginosa. Kind of assay: Potentiation of cefotaxime-induced antibiotic activity against MDR clinical isolate Pseudomonas aeruginosa PA264 assessed as MIC fold reduction at 8 ug/ml after 18 hrs by microbroth dilution method. Type of assay: functional, organism-based. Conditions: dose 8.0 µg/ml. The essentials: as §1
The test system of assay [12] is Pseudomonas aeruginosa. Kind of assay: Potentiation of cefiderocol-induced antibiotic activity against MDR clinical isolate Pseudomonas aeruginosa PA264 assessed as MIC fold reduction at 8 ug/ml after 18 hrs by microbroth dilution method. Type of assay: functional, organism-based. Conditions: dose 8.0 µg/ml. The gist of the method:
as §2

In assay [13] the test system is Pseudomonas aeruginosa. Kind of assay: Antibacterial activity against […] Pseudomonas aeruginosa PAO1 assessed as reduction in bacterial growth after 18 hrs by microbroth dilution method. It counts as functional. The gist of the method:
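Broth microdilution per CLSI in Mueller-Hinton broth (MHB). Overnight cultures were adjusted to 0.5 McFarland in saline, diluted 1:50 in MHB, and added at about 5 × 10^5 CFU/mL final to equal volumes of 2-fold serial dilutions of agent. Incubation was 18 h at 37 °C. MIC was the lowest concentration with no visible turbidity, confirmed by absorbance at 590 nm.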

Assay [14] deals with Pseudomonas aeruginosa. Kind of assay: Antibacterial activity against MDR clinical isolate Pseudomonas aeruginosa PA260 assessed as reduction in bacterial growth after 18 hrs by microbroth dilution method. Type of assay: functional. The essentials:
(§3)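 CLSI broth microdilution. Overnight cultures were adjusted in saline to 0.5 McFarland, diluted 1:50 in Mueller-Hinton broth (MHB), and inoculated at about 5 × 10^5 CFU/mL. Agents were 2-fold serially diluted in MHB, mixed 1:1 with inoculum, and held at 37 °C for 18 h. MIC was the lowest concentration with no visible turbidity, confirmed at 590 nm.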

Assay [15] concerns Pseudomonas aeruginosa. Kind of assay: Antibacterial activity against MDR clinical isolate Pseudomonas aeruginosa PA262 assessed as reduction in bacterial growth after 18 hrs by microbroth dilution method. It counts as functional. The gist of the method:
as §3

Assay [16] deals with Pseudomonas aeruginosa. Kind of assay: Antibacterial activity against […] Pseudomonas aeruginosa PAO1 assessed as reduction in bacterial growth after 18 hrs in presence of cefiderocol by microbroth dilution method. It counts as functional. The gist of the method:
(§4)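 Checkerboard in MHB. Cefiderocol was 2-fold serially diluted along one axis and the adjuvant along the other. Inoculum was prepared from 0.5 McFarland saline suspensions diluted 1:50 in MHB, giving about 5 × 10^5 CFU/mL final. Plates ran 18 h at 37 °C, with turbidity confirmed at 590 nm. FIC = combination MIC ÷ MIC alone for each agent, and FIC index = sum of both. Interpretation: ≤0.5 synergy, >0.5–4 additive, >4 antagonism.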

Assay [17] concerns Pseudomonas aeruginosa. Kind of assay: Antibacterial activity against MDR clinical isolate Pseudomonas aeruginosa PA109084 assessed as reduction in bacterial growth after 18 hrs in presence of cefiderocol by microbroth dilution method. It counts as functional. The essentials:
as §4

Assay [18] has as its system Acinetobacter baumannii. Kind of assay: Antibacterial activity against Acinetobacter baumannii LAC-4 assessed as reduction in bacterial growth after 18 hrs in presence of cefiderocol by microbroth dilution method. Type of assay: functional. The essentials:
(§5)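 Checkerboard in Mueller-Hinton broth: cefiderocol 2-fold diluted on one axis, adjuvant 2-fold on the other. Overnight cultures were adjusted to 0.5 McFarland in saline, diluted 1:50 in MHB, and inoculated at about 5 × 10^5 CFU/mL. Incubation was 18 h at 37 °C. Turbidity was read visually and confirmed at 590 nm. FIC index = FIC of antibiotic + FIC of adjuvant; ≤0.5 synergy, >4 antagonism.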

Assay [19] concerns Acinetobacter baumannii. Kind of assay: Antibacterial activity against Acinetobacter baumannii ATCC 17978 assessed as potentiation of cefiderocol antibacterial activity by measuring FIC after 18 hrs by microbroth dilution method. Type of assay: functional. The gist of the method: as §5
A further assay concerns Klebsiella pneumoniae. Kind of assay: Antibacterial activity against Klebsiella pneumoniae KP113254 assessed as reduction in bacterial growth after 18 hrs by microbroth dilution method. It counts as functional. The essentials:
as §3

The test system of assay [20] is Escherichia coli. Kind of assay: Antibacterial activity against Escherichia coli 94393 assessed as reduction in bacterial growth after 18 hrs in presence of cefiderocol by microbroth dilution method. It counts as functional. The gist of the method:
as §5

A further assay relates to Enterobacter cloacae. Kind of assay: Antibacterial activity against Enterobacter cloacae 121187 assessed as reduction in bacterial growth after 18 hrs in presence of cefiderocol by microbroth dilution method. It counts as functional. The essentials: as §5
For assay [21], the system named is Escherichia coli. Kind of assay: Antibacterial activity against Escherichia coli 94393 assessed as potentiation of cefiderocol antibacterial activity by measuring FIC after 18 hrs by microbroth dilution method. It counts as functional. The gist of the method: as §5
Assay [22] has as its system Pseudomonas aeruginosa. Kind of assay: Potentiation of moxifloxacin-induced antibiotic activity against Pseudomonas aeruginosa PA264 assessed as MIC fold reduction in ID-CAMHB condition at 8 ug/ml after 18 hrs by microbroth dilution method. It counts as functional, organism-based. The following applies: dose 8.0 µg/ml.

Consider `NC[C@H]1O[C@H](O[C@H]2[C@H](OCCCCc3cn(-c4ccc(NC(=O)c5cc(Cl)ccc5O)cc4)nn3)[C@@H](O[C@H]3O[C@H](CO)[C@@H](O)[C@H](N)[C@H]3O)[C@H](N)C[C@@H]2N)[C@H](N)C[C@@H]1O`, for which the “fold change (FC)” value with Acinetobacter baumannii [1], in the assay on Pseudomonas aeruginosa [2], in the assay with Escherichia coli [3], in the assay with Pseudomonas aeruginosa [4], in the assay with Escherichia coli [5] and in the assay on Pseudomonas aeruginosa [6] was 4 each time. Moreover, the “fold change (FC)” value in the assay on Acinetobacter baumannii [7], in the assay on Escherichia coli [8] and with Acinetobacter baumannii [9] was 4 in each case. Also, the MIC was > 128 µg/mL with Escherichia coli [10]; 64 µg/mL (≈ 76.5 µM) in the assay with Pseudomonas aeruginosa [13]; > 128 µg/mL in the assay with Pseudomonas aeruginosa [14]; > 128 µg/mL with Pseudomonas aeruginosa [15]; 0.5 µg/mL in the assay with Pseudomonas aeruginosa [16]; 0.5 µg/mL in the assay with Pseudomonas aeruginosa [17]. The MIC is 0.25 µg/mL with Acinetobacter baumannii [18], > 128 µg/mL in the assay on Klebsiella pneumoniae, 1 µg/mL in the assay on Escherichia coli [20] and 0.25 µg/mL in the assay on Enterobacter cloacae. Also, the result in the assay on Pseudomonas aeruginosa [11], with Pseudomonas aeruginosa [12] and in the assay with Pseudomonas aeruginosa [22] was Active. Moreover, the FIC with Acinetobacter baumannii [19] and in the assay with Escherichia coli [21] was 0.25 each time.

These data come from ChEMBL document CHEMBL5136969, “A niclosamide-tobramycin hybrid adjuvant potentiates cefiderocol against P. aeruginosa” (2021).
